One may read the pIC50 as the negative decadic logarithm of the IC50, by convention in mol/L.

Each structure is given as a SMILES string. pIC50: −log10 of the molar value.

These results are taken from ChEMBL document CHEMBL2413028, “1-Hydroxypyrazole as a bioisostere of the acetic acid moiety in a series of aldose reductase inhibitors” (Bioorg Med Chem, 2013).

The target of assay [1] is Aldo-keto reductase family 1 member A1 (Rattus norvegicus, UniProt P51635). The assay is described as follows: Inhibition of partially purified Fischer-344 rat kidney ALR1 using D,L-glycuronate as substrate assessed as NADPH consumption by spectrophotometry. The method in brief:
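Kidneys from Fischer-344 rats of both sexes homogenized in 3 vol 10 mM sodium phosphate buffer; 10,000g supernatant taken through ammonium sulfate fractions at 40%, 50% and 75% saturation. Last pellet redissolved in 10 mM sodium phosphate pH 7.2 with 2.0 mM EDTA and 2.0 mM β-mercaptoethanol, DEAE-treated, stored at −80 °C. Substrate D-glycuronate at 37 °C. NADPH loss read at 340 nm. Five concentrations, triplicate; IC50 by least squares on linear part of log(dose)–response.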

The species entered for the next assay is Rattus norvegicus. In words: Selectivity index, ratio of IC50 for partially purified Fischer-344 rat kidney ALR1 to IC50 for partially purified Fischer-344 rat lens ALR2. Conditions: Lens of camera-type eye.
In assay [2] the target is Aldo-keto reductase family 1 member B1 (Rattus norvegicus, UniProt P07943). In words: Inhibition of partially purified Fischer-344 rat lens ALR2 using D,L-glyceraldehyde as substrate assessed as NADPH consumption by spectrophotometry. More on the design: species or system Lens of camera-type eye. An outline of the steps:
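Supernatant brought to 40% ammonium sulfate saturation and spun again; supernatant used directly or kept ≤24 h at −80 °C. Compounds dissolved in 0.2 M NaHCO3. Substrate D,L-glyceraldehyde at 30 °C; NADPH loss at 340 nm. Five concentrations, triplicate; IC50 by least-squares fit of linear log(dose)–response region.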

Chain of Aldo-keto reductase family 1 member A1 (P51635 whole entry, looked up): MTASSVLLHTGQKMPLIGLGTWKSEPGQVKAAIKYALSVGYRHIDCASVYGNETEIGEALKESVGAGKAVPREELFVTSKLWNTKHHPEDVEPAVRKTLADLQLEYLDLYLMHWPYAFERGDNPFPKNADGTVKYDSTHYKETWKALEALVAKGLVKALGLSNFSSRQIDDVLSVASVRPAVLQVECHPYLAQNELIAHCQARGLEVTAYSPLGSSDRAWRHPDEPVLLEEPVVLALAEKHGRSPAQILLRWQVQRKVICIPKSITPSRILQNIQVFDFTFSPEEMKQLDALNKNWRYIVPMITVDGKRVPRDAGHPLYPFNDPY

As for `COc1ccc(C(=O)c2cccn2CC(=O)O)cc1`, the values for the pIC50 in assay [1] and in assay [2] were < 4.00 and 5.34, respectively. For the same molecule, the Ratio IC50 in the assay listed under Rattus norvegicus is > 21.9.

Consider `O=C(c1ccc(-c2ccccc2)cc1)c1cccn1-c1cnn(O)c1`, for which the pIC50 was < 4.00 in assay [1] and 5.01 in assay [2]. Further, the Ratio IC50 in the assay filed under Rattus norvegicus was > 10.2.

With `COc1ccc(C(=O)c2cccn2-c2cnn(O)c2)cc1`, the pIC50 in assay [1] was < 4.00; in assay [2], 4.82. Besides, in the assay listed under Rattus norvegicus, the Ratio IC50 was > 6.67.

On to `COc1ccc(C(=O)c2ccn(CC(=O)O)c2)cc1`, for which the pIC50 was < 4.00 in assay [1] and 5.80 in assay [2]. For the same molecule, the Ratio IC50 in the assay filed under Rattus norvegicus was > 62.4.

Consider `O=C(O)Cn1ccc(C(=O)c2ccccc2)c1`, for which the pIC50 in assay [1] is < 4.00. The Ratio IC50 in the assay filed under Rattus norvegicus is > 50.8.

On to `O=C(O)Cn1ccc(C(=O)c2ccc(-c3ccccc3)cc2)c1`, for which the pIC50 in assay [1] is 4.28; in assay [2] it was 6.46. Also, in the assay filed under Rattus norvegicus, the Ratio IC50 was 153.

For `O=C(c1ccc(-c2ccccc2)cc1)c1ccn(-c2cnn(O)c2)c1`, the pIC50 was 4.21 in assay [1] and 6.16 in assay [2]. For the same molecule, in the assay filed under Rattus norvegicus, the Ratio IC50 was 88.9.

Consider `O=C(c1ccccc1)c1cccn1-c1cnn(O)c1`, for which the pIC50 in assay [1] was < 4.00; in assay [2] it was 4.87. In addition, the Ratio IC50 in the assay filed under Rattus norvegicus is > 7.41.

For the molecule `COc1ccc(C(=O)c2ccn(-c3cnn(O)c3)c2)cc1`, the pIC50 in assay [1] is 4.97; in assay [2] it was 6.15. For the same molecule, the Ratio IC50 in the assay listed under Rattus norvegicus worked out at 11.2.

Regarding `O=C(O)Cn1cccc1C(=O)c1ccccc1`, the values for the pIC50 in assay [1] and in assay [2] were < 4.00 and 4.66, respectively. Besides, the Ratio IC50 in the assay listed under Rattus norvegicus is > 4.54.

As to `O=C(O)Cn1cccc1C(=O)c1ccc(-c2ccccc2)cc1`, the pIC50 in assay [1] is < 4.00; in assay [2], 5.15. Further, the Ratio IC50 in the assay filed under Rattus norvegicus was > 14.3.

On to `O=C(c1ccccc1)c1ccn(-c2cnn(O)c2)c1`, for which the pIC50 in assay [1] is 4.97; in assay [2] it was 5.94. Moreover, the Ratio IC50 in the assay filed under Rattus norvegicus is 9.46.
